In ChEMBL document CHEMBL1124954, “Atrial natriuretic peptide receptor modulators: effects of disubstituted quinazolines on receptor binding and in vitro biological activity” (J Med Chem, 1990):
Each block holds one compound with its values, some of them ahead of it. Active and inactive are the calls of the source. The rule behind the calls is not given here.

How the values were obtained:
[1] = In vitro binding affinity towards atrionatriuretic peptide receptor (ANP) using [125I]rANP as radioligand in bovine adrenal zonal glomerulosa membranes
[2] = In vitro binding affinity towards Atrionatriuretic peptide receptor (ANP) using [125I]rANP as radioligand in bovine adrenal zonal glomerulosa membranes
[3] = Percent increase in [125I]rANP binding at 20 uM concentration in bovine zona glomerulosa membranes; format: cell membranes
Rattus norvegicus [4] = species: Rattus norvegicus; assay: Inhibition of aldosterone synthesis was determined in rat adrenal glomerulosa per 2 hours at 3 uM concentration, in the absence of rANP (control = 1+/-0.1); format: functional
Rattus norvegicus [5] = species: Rattus norvegicus; assay: ACTH-stimulated aldosterone synthesis was determined in rat adrenal glomerulosa cell suspension (control = 8.5+/-0.9); format: functional
Rattus norvegicus [6] = species: Rattus norvegicus; assay: Concentration for rANP inhibition of aldosterone synthesis was determined in rat adrenal glomerulosa; format: functional
Summary of the method: (§1)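 Collagenase-dispersed male Sprague-Dawley rat adrenal glomerulosa cells were used at about 30,000 cells/mL in M199 with KCl 3.5 mM and BSA 2 mg/mL. They were incubated 2 h at 37 °C with ACTH 1 nM and rANP 10⁻¹⁰–10⁻⁸ M, plus compound or water vehicle. Aldosterone was measured by RIA. The EC50 came from a four-parameter logistic fit, compared by Student's t test, 10 experiments.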

Rattus norvegicus [7] = species: Rattus norvegicus; assay: Concentration for rANP inhibition of aldosterone synthesis was determined n rat adrenal glomerulosa; format: functional; summary of the method: as §1
Rattus norvegicus [8] = species: Rattus norvegicus; assay: Inhibition of aldosterone synthesis was determined in rat adrenal glomerulosa per 2 hours at 10 uM concentration, in the absence of rANP (control = 1.8+/-0.5); format: functional
Rattus norvegicus [9] = species: Rattus norvegicus; assay: Inhibition of ACTH (1 nM)-stimulated aldosterone synthesis was determined in rat adrenal glomerulosa (control = 17.4+/-2.5); format: functional
[10] = In vitro binding affinity towards atrionatriuretic peptide receptor (ANP) using [125I]rANP as radioligand in bovine adrenal zonal glomerulosa membranes; Not active at 20 uM

Compound: CC/N=C(/NC#N)NCCNc1nc(N(CC)CC)nc2ccccc12
Increase [3]: 12%

Compound: CCN(CC)c1nc(NCCCCN=C(N)N)c2ccccc2n1
SC50 [1]: 2.2 µM

Compound: CCN(CC)c1nc(NCCN=C(N)N)c2ccccc2n1
SC50 [1]: 2.4 µM

Compound: CCN(CC)c1nc(NCCCN=C(N)N)c2ccccc2n1
Concentration (Rattus norvegicus [4]): 0.9 ng/mL
Concentration (Rattus norvegicus [5]): 7.7 ng/mL
EC50 (Rattus norvegicus [6]): 0.12 nM
SC50 [1]: 1.8 µM

Compound: CC/N=C(/N)NCCNc1nc(N(CC)CC)nc2ccccc12
SC50 [1]: 7.4 µM

Compound: CCN(CC)c1nc(NCC/N=C(/NC)NC#N)c2ccccc2n1
Increase [3]: 25%

Compound: CCN(CC)c1nc(NCC/N=C(\N)NC)c2ccccc2n1
SC50 [1]: 4.5 µM

Compound: CCN(CC)c1nc(OC)c2ccccc2n1
EC50 (Rattus norvegicus [7]): 0.18 nM
Concentration (Rattus norvegicus [8]): 1.4 ng/mL
Concentration (Rattus norvegicus [9]): 17.8 ng/mL
SC50 [10]: inactive

The next lines start with the values.

SC50 [1]: 1.5 µM
Compound: CN(CCCN=C(N)N)c1nc(N2CCCC2)c2ccccc2n1

SC50 [2]: 25 µM
Compound: COc1cc2nc(N3CCN(C(=O)c4ccco4)CC3)nc(N)c2cc1OC

SC50 [1]: 7 µM
Compound: O=C(c1ccco1)N1CCN(c2nc(N3CCCC3)c3ccccc3n2)CC1

SC50 [1]: 4.2 µM
Compound: c1ccc2c(N3CCCC3)nc(N3CCNCC3)nc2c1

SC50 [1]: 5.6 µM
Compound: CN(CCCNC(=O)c1ccco1)c1nc(N2CCCC2)c2ccccc2n1
